Tests used:
[1] = system: phosphorylated Rb protein in A-549 cell line; assay: Rb phosphorylation by quantitative immunofluorescence; format: cell-based, human; details: A-549, dose-response
Outline: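 A-549 cells were treated with vehicle or test compound (less than 100 µM down to 50 nM) for 24 or 48 hr. Nuclear phospho-Rb was measured by immunofluorescence, and total DNA content per cell gave the cell-cycle phase. Automated image analysis quantified P-Rb changes as dose–response curves, from which IC50 values were taken.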

[2] = system: A-549 cell line; assay: Cell cycle distribution by total DNA content; format: cell-based, human; details: A-549, 24 and 48 hrs
Outline: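 A-549 cells treated 24 or 48 hr over a range from below 100 µM down to 50 nM, alongside a reference drug. Total DNA content per cell was quantified to assign cell cycle phase, together with immunofluorescent imaging of nuclear phosphorylated Rb. Automated image analysis quantified changes, and IC50 values were taken from dose–response curves.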

## CCN(CC)CCNC(=O)c1c(C)[nH]c(/C=C2\C(=O)Nc3ccc(F)cc32)c1C [Sunitinib]
[1]
  levels of phosphorylated Rb protein (immunofluorescence): substantially reduced the extent of phosphorylated Rb protein in a dose-dependent fashion
[2]
  Cell cycle influences: increase in the percentage of cells in the S or G2/M phases of the cell cycle, with a concomitant reduction in the G1 phase
